PGC1a acetyl up: raises PGC1a acetylation signal in U2OS cells. activation, % at 15.6 µM. hit rate 0.21% among 350,000. U2OS PGC1a acetylation AlphaScreen, overnight;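 active = every replicate reaching activation of at least 50%, whatever the mean replicate activation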;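 also: hits raise the AlphaScreen acetylation signal above neutral controls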
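detection = AlphaScreen lysate read | assay system = U2OS cells expressing flag-PGC1a plus GCN5 | input = 7000 cells/well | dosing = one concentration | times = compound overnight at 37 °C, each detection step 1 h RT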
* hit, by the source's call. These entries were drawn from the full list.

SMILES	PGC1a acetyl up
Cc1cc2cc3c(cc2nc1SCC(=O)OC(C)C)OCCO3	95*
Cc1ccccc1NC(=O)/C(C#N)=C\c1cc(C)n(-c2ccc(C(=O)O)cc2)c1C	-44
Cc1cc(C)nc(NC(=S)Nc2ccccc2)n1	-60
COc1ccccc1CN1C[C@@H]2N[C@H](C1)C2c1ccc(-c2ccccc2OC)cc1 (stereo not given in full)	70*
CC1C(=O)C(C)(C)C(=O)OC1c1ccccc1 (stereo not given)	-49
CC(/C=N/N1CCN(Cc2ccccc2)CC1)=C\c1ccccc1	-44
NS(=O)(=O)c1ccc(-c2ccc(/C=C3\C(=O)Nc4cc(Cl)ccc43)o2)cc1	-49
COc1ccc(N(C(=O)CCl)C(C(=O)NCCc2ccccc2)c2cccs2)cc1 (stereo not given)	-61
COCCNC(=O)CCc1c(C)nc2c(c(C)nn2-c2ccc(C)c(C)c2)c1C	-78
O=C1CCCC(O)=C1N=Nc1ccc2c(c1)OCO2	-47
COc1cc(CN2C[C@@H]3N[C@H](C2)C3c2ccc(/C=C/c3ccccc3)cc2)cc(OC)c1 (stereo not given in full)	89*
c1cc2c3c(cccc3c1)C(N1CCCCCC1)=N2	86*
CCN(CC)c1ccc(NC2=C(Cl)C(=O)c3ccccc3C2=O)cc1	-68
Cc1cc(OCC(=O)O/N=C(\N)c2ccccc2)cc(C)c1Cl	-59
COc1ccc(-n2c(C)c([N+](=O)[O-])c3ccc(O)c(CN(C)C)c32)cc1	-37
C=CCSc1nc2ccccc2n1C(=O)/C=C/c1cc(OC)c(OC)c(OC)c1	527*
C[C@@H]1CN([C@H](C)CO)C(=O)c2cc(C3=CCCCC3)cnc2O[C@@H]1CN(C)Cc1ccccc1	-44
Nc1ncnc(NCc2ccc(F)cc2)c1[N+](=O)[O-]	-50
CC1CCCC(C)N1C(=S)NCc1ccco1 (stereo not given)	-47
O=C(Cn1cnc2c(nnn2Cc2ccc(Cl)cc2)c1=O)c1ccccc1	-50
Cc1cc(C)c(S(=O)(=O)Nc2ccccc2-c2ccccc2)c(C)c1	79*
CN(NC(=O)c1ccccc1)C1=NS(=O)(=O)c2ccccc21	-40
CCC(C)NCCOCCOc1ccc(C)cc1OC (stereo not given)	-50
O=C1/C(=C/c2ccncc2)CCC/C1=C\c1ccncc1	-78
COc1ccc(C#Cc2cnc3c(c2)C(=O)N([C@H](C)CO)C[C@H](C)[C@H](CN(C)S(=O)(=O)c2cccs2)O3)cc1OC	61*
SMILES	PGC1a acetyl up
CCC(=O)N1C[C@H](C)[C@@H](OC)CN(C)C(=O)c2cc(NC(=O)Nc3cccc(F)c3)ccc2OC[C@H]1C	-55
COC(=O)c1ccc2[nH]c3cccc(/C(=C/c4ccccc4)c4ccccc4)c3c2c1	61*
CC1CCN(C(=O)COC(=O)c2ccc(Br)o2)CC1	-50
CC1=CC=CC2=NC(=O)CC(C)(C(=O)N(CC(=O)NC3CCCC3)c3ccccc3C)N12 (stereo not given)	54*
O=C(Oc1ccc[nH]c1=O)c1cc([N+](=O)[O-])cc([N+](=O)[O-])c1	-53
CC(C)(C)c1ccc(CCC2OCC(C[N+]3(C)CCOCC3)O2)cc1 (stereo not given)	-73
CCN1C(=O)CCCc2ccccc21	-68
Cc1nc2ccccc2n2c(O)c(CC(=O)O)cc12	-41
CCCN(C)C[C@H]1Oc2cc(C#Cc3ccc(OC)cc3)ccc2S(=O)(=O)N([C@@H](C)CO)C[C@H]1C	-49
CCC(=O)N1CCN(c2ccc(Cl)cc2NC(=O)c2ccc([N+](=O)[O-])o2)CC1	62*
Cc1nnc(NC(=O)CSc2ncc(-c3ccccc3)[nH]2)s1	-88
COc1ccc(-c2cnc3c(c2)C(=O)N([C@H](C)CO)C[C@@H](C)[C@H](CN(C)C(=O)C2CCC2)O3)cc1	-56
CCOc1ccc(N2C(=O)Cc3ccccc3C2=O)cc1	-43
c1ccc(-c2cc(-c3ccccc3)n3ncnc3n2)cc1	-45
COCc1ccc(CN2CCC(n3nccc3NC(=O)c3ccc4c(c3)OCO4)CC2)o1	54*
CC(C)NC(=O)Nc1ccc2c(c1)C(=O)N([C@H](C)CO)C[C@@H](C)[C@H](CN(C)S(=O)(=O)c1ccccc1)OCCCC[C@@H](C)O2	-44
CC(=O)Nc1ccc2c(CSc3nncs3)cc(=O)oc2c1	-47
CCn1c2ccccc2c2cc(/C=N/n3cn[nH]c3=S)ccc21	-42

Screening data (PubChem)
